Experimental data collected from several papers.
Compare with care: the assays were run in different laboratories.

C#CCN(C)CCCCCCOCc1ccc(CN(C)c2c3c(nc4ccccc24)CCCC3)cc1  AUC(0-inf) (male Sprague-Dawley rat, plasma; intravenous, 1 mg/kg): 0.17 µg·h/mL
Cn1c2cccc(=O)c-2nc2ccccc21  Papp (PAMPA; 40 µM, 5 h, pH 7.4): 8.6 ×10⁻⁶ cm/s
COCC1=N[C@@]2(O)[C@H](C(=O)N(C)OC)[C@@H](c3ccccc3)[C@]3(c4ccc(OC)cc4)Oc4cc(OC)cc(OC)c4[C@]23N1  Papp (PAMPA; 50 µM, 30 min, pH 7.4): 783 ×10⁻⁶ cm/s
Cn1cc2c3c1C(=O)C(N)=CC3=NCC2  CC50 (HCT-116; cell growth or viability, MTT; 72 h): 2 µM
CC(=O)c1c([O-])cc(C)oc1=O.[Na+]  AUC(0-t) (rat, serum; oral, 200 mg/kg): 3190 µg·h/mL
Cn1cc2c3c1C(=O)C(N)=CC3=[N+](C)CC2  CC50 (HCT-116; cell growth or viability, MTT; 72 h): 1 µM
C[C@]12CC[C@H]3[C@@H](CC=C4CC(O)CC[C@@]43CO)[C@@H]1CCC2O (some centres unmarked)  AUC (rat, plasma; intravenous, 1 mg/kg): 0.167 µg·h/mL
[2H]C([2H])([18F])[C@]([2H])(N)C(=O)O  tracer uptake (U-87 MG; bone; 110 min, tumour-bearing): 1.73 %ID/g
